Legend:
[1] = molecular target: T1, Voltage-gated L-type calcium channel (Rattus norvegicus, UniProt P22002+Q02485+P27732); test: Percentage decrease in blood pressure at a dose of 135 uM/kg for 6-12 hr in spontaneously hypertensive rats.; type: functional, tissue-based
Method in brief: (§1)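 Spontaneously hypertensive rats, n = 5, given 135 µmol/kg orally; systolic pressure recorded directly; maximum percent fall from predrug control noted within 0-6, 6-12 and 12-18 h windows after dosing; mean of five rats.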

[2] = molecular target: T1, Voltage-gated L-type calcium channel; test: Percentage decrease in blood pressure at a dose of 135 uM/kg for 0-6 h in spontaneously hypertensive rats.; type: functional, tissue-based; method in brief: as §1
[3] = molecular target: T1, Voltage-gated L-type calcium channel; test: Percentage decrease in blood pressure at a dose of 135 uM/kg for 12-18 hr in spontaneously hypertensive rats.; type: functional, tissue-based; method in brief: as §1
[4] = Concentration required to cause 50% relaxation of maximal contraction in circumferential rabbit aorta strips in response to KCl (100 mM); type: functional, tissue-based, Oryctolagus cuniculus; conditions: Oryctolagus cuniculus, Aorta
[5] = Partition coefficient (logP); type: physicochemical; conditions: octanol/water
[6] = molecular target: T1, Voltage-gated L-type calcium channel; test: Percentage decrease in blood pressure at a dose of 135 uM/kg for 0-6 hr in spontaneously hypertensive rats.; type: functional, tissue-based; method in brief: as §1
[7] = molecular target: T1, Voltage-gated L-type calcium channel; test: Percentage decrease in blood pressure at a dose of 270 umol/kg for 12-18 h in spontaneously hypertensive rats.; type: functional, tissue-based
Method in brief: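 Spontaneously hypertensive rats, n = 5, dosed orally at 270 µmol/kg; systolic pressure recorded directly; maximum percent fall from predrug control within the 12-18 h window after dosing; mean of five rats.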

For `COc1ccc([C@@H]2Cc3c(cccc3C(F)(F)F)N(CCN(C)C)C(=O)[C@@H]2Cc2ccccc2)cc1`, the “Decrease in blood pressure” value [1] was 8%, the “Decrease in blood pressure” value [2] was 14% and the “Decrease in blood pressure” value [3] was 6%. For the same compound, the IC50 [4] was 790 nM and the logP [5] was 5.2.

In the case of `COc1ccc([C@@H]2Cc3cc(OC(F)F)ccc3N(CCN(C)C)C(=O)[C@@H]2OC(C)=O)cc1`, the “Decrease in blood pressure” value [1] is reported as 13%, the “Decrease in blood pressure” value [2] is reported as 12% and the “Decrease in blood pressure” value [3] is reported as 16%. It also gave an IC50 [4] of 960 nM and a logP [5] of 1.8.

With `COc1ccc([C@@H]2Cc3c(C(=O)O)cccc3N(CCN(C)C)C(=O)[C@@H]2OC(C)=O)cc1` the “Decrease in blood pressure” value [1] was 9%, the “Decrease in blood pressure” value [2] was 8% and the “Decrease in blood pressure” value [3] was 10%. The IC50 [4] was over 30000 nM and the logP [5] was -4.1.

In the case of `COc1ccc([C@@H]2Cc3cc(Sc4ccccc4)ccc3N(CCN(C)C)C(=O)[C@@H]2OC(C)=O)cc1`, the “Decrease in blood pressure” value [1] is reported as 17%, the “Decrease in blood pressure” value [2] is reported as 15% and the “Decrease in blood pressure” value [3] is reported as 19%. For the same compound, the IC50 [4] was 690 nM and the logP [5] was 3.8.

For `COc1ccc([C@@H]2Cc3c(cccc3C(F)(F)F)N(CCN(C)C(C)=O)C(=O)[C@@H]2OC(C)=O)cc1`, the “Decrease in blood pressure” value [1] was 1%, the “Decrease in blood pressure” value [3] was 5% and the IC50 [4] was 4500 nM. The “Decrease in blood pressure” value [6] was 2%.

With `COc1ccc([C@@H]2Cc3cc(C(F)(F)F)ccc3N(CCN(C)C)C(=O)[C@@H]2NC(C)=O)cc1` the “Decrease in blood pressure” value [1] was 12%, the “Decrease in blood pressure” value [2] was 12% and the “Decrease in blood pressure” value [3] was 10%. For the same compound, the IC50 [4] was 9200 nM and the logP [5] was 1.6.

With `COc1ccc([C@@H]2Cc3cc(Cl)ccc3N(CCN(C)C)C(=O)[C@@H]2OC(C)=O)cc1` the “Decrease in blood pressure” value [1] was 14%, the “Decrease in blood pressure” value [2] was 13% and the logP [5] was 2.2. The “Decrease in blood pressure” value [7] was 18%.

In the case of `COc1ccc([C@@H]2Cc3c(cccc3[N+](=O)[O-])N(CCN(C)C)C(=O)[C@@H]2OC(C)=O)cc1`, the “Decrease in blood pressure” value [1] is reported as 12%, the “Decrease in blood pressure” value [2] is reported as 16% and the “Decrease in blood pressure” value [3] is reported as 14%. The IC50 [4] was 370 nM and the logP [5] was 1.7.

In the case of `CNC(=O)Oc1ccc2c(c1)C[C@@H](c1ccc(OC)cc1)[C@@H](OC(C)=O)C(=O)N2CCN(C)C`, the “Decrease in blood pressure” value [1] is reported as 10%, the “Decrease in blood pressure” value [2] is reported as 7% and the “Decrease in blood pressure” value [3] is reported as 12%. For the same compound, the IC50 [4] was 310 nM and the logP [5] was 0.31.

With `CC[C@H]1C(=O)N(CCN(C)C)c2cccc(C(F)(F)F)c2C[C@H]1c1ccc(OC)cc1` the “Decrease in blood pressure” value [1] was 19%, the “Decrease in blood pressure” value [2] was 21% and the “Decrease in blood pressure” value [3] was 15%. It also gave an IC50 [4] of 12 nM and a logP [5] of 4.3.

For `COc1ccc([C@@H]2Cc3cc(C(F)(F)F)ccc3N(CCN(C)C)C(=O)[C@@H]2SC(C)=O)cc1`, the “Decrease in blood pressure” value [1] was 18%, the “Decrease in blood pressure” value [2] was 13% and the “Decrease in blood pressure” value [3] was 23%. It also gave an IC50 [4] of 68 nM and a logP [5] of 3.4.

For `COc1ccc([C@@H]2Cc3c(C(N)=O)cccc3N(CCN(C)C)C(=O)[C@@H]2OC(C)=O)cc1`, the “Decrease in blood pressure” value [1] was 12%, the “Decrease in blood pressure” value [2] was 13% and the “Decrease in blood pressure” value [3] was 12%. For the same compound, the IC50 [4] was over 30000 nM and the logP [5] was -1.

For `COc1ccc([C@@H]2Cc3cc(OCc4ccccc4)ccc3N(CCN(C)C)C(=O)[C@@H]2OC(C)=O)cc1`, the “Decrease in blood pressure” value [1] was 10%, the “Decrease in blood pressure” value [2] was 8% and the “Decrease in blood pressure” value [3] was 11%. It also gave an IC50 [4] of 730 nM and a logP [5] of 3.4.

In the case of `COc1ccc([C@@H]2Cc3c(ccc(Br)c3OC)N(CCN(C)C)C(=O)[C@@H]2OC(C)=O)cc1`, the “Decrease in blood pressure” value [1] is reported as 12%, the “Decrease in blood pressure” value [2] is reported as 18% and the “Decrease in blood pressure” value [3] is reported as 11%. The IC50 [4] was 580 nM and the logP [5] was 2.4.

With `COc1ccc([C@@H]2Cc3cc(SC(C)(C)C)ccc3N(CCN(C)C)C(=O)[C@@H]2OC(C)=O)cc1` the “Decrease in blood pressure” value [1] was 11%, the “Decrease in blood pressure” value [2] was 10% and the “Decrease in blood pressure” value [3] was 14%. It also gave an IC50 [4] of 9000 nM and a logP [5] of 3.6.

In the case of `COc1ccc([C@@H]2Cc3c(C#N)cccc3N(CCN(C)C)C(=O)[C@@H]2OC(C)=O)cc1`, the “Decrease in blood pressure” value [1] is reported as 7%, the “Decrease in blood pressure” value [2] is reported as 9% and the “Decrease in blood pressure” value [3] is reported as 9%. For the same compound, the IC50 [4] was 120 nM and the logP [5] was 1.3.

For `COc1ccc([C@H]2CC(=O)N(CCN(C)C)c3cccc(C(F)(F)F)c3C2)cc1`, the “Decrease in blood pressure” value [1] was 3%, the “Decrease in blood pressure” value [2] was 2% and the “Decrease in blood pressure” value [3] was 3%. For the same compound, the IC50 [4] was 1100 nM and the logP [5] was 3.1.

With `COc1ccc([C@@H]2Cc3cc(Oc4ccccc4)ccc3N(CCN(C)C)C(=O)[C@@H]2OC(C)=O)cc1` the “Decrease in blood pressure” value [1] was 12%, the “Decrease in blood pressure” value [2] was 16% and the “Decrease in blood pressure” value [3] was 16%. It also gave an IC50 [4] of 440 nM and a logP [5] of 3.1.

With `COc1ccc([C@@H]2Cc3cc(OC(=O)C(C)(C)C)ccc3N(CCN(C)C)C(=O)[C@@H]2OC(C)=O)cc1` the “Decrease in blood pressure” value [1] was 14%, the “Decrease in blood pressure” value [2] was 13% and the “Decrease in blood pressure” value [3] was 16%. It also gave an IC50 [4] of 5200 nM and a logP [5] of 2.9.

In the case of `CCC[C@H]1C(=O)N(CCN(C)C)c2cccc(C(F)(F)F)c2C[C@H]1c1ccc(OC)cc1`, the “Decrease in blood pressure” value [1] is reported as 19%, the “Decrease in blood pressure” value [2] is reported as 14% and the “Decrease in blood pressure” value [3] is reported as 24%. The IC50 [4] was 950 nM and the logP [5] was 4.9.

In the case of `COc1ccc([C@@H]2Cc3cc(C(F)(F)F)ccc3N(CCN(C)C)C(=O)[C@@H]2OC(C)=O)cc1`, the “Decrease in blood pressure” value [1] is reported as 19%, the “Decrease in blood pressure” value [2] is reported as 19% and the “Decrease in blood pressure” value [3] is reported as 18%. The IC50 [4] was 1900 nM and the logP [5] was 2.8.

For `COc1ccc([C@@H]2Cc3ccccc3N(CCN(C)C)C(=O)[C@@H]2C)cc1`, the “Decrease in blood pressure” value [1] was 4%, the “Decrease in blood pressure” value [2] was 6% and the “Decrease in blood pressure” value [3] was 8%. It also gave an IC50 [4] of 1100 nM and a logP [5] of 2.5.
